# Paper PMC8930943 (Clinical Drug Investigation, 2022)
# “And” between values parts separate entries of the source, which are not always exact repeats. Equal entries are not always repeated. “Also recorded” adds a separate entry of the source. Where two headings read alike, the source gives them in different places.
# Tests used:
# Study 1 = format: in vivo, human
# Study 2 = format: in vivo, human
# [1] = Assessment of safety and tolerability in Study 1 and Study 2; format: in vivo, human
# Procedure, shortened: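 Single 30 mg oral dose given after a >8-h fast with 180 mL (Study 1) or 240 mL (Study 2) water. Safety was assessed from AEs, laboratory abnormalities, physical examination, vital signs and 12-lead ECGs taken after 10-min supine rest. ECG times: Study 1 at screening, predose, 6, 48 and 264 h; Study 2 at screening, predose, 6 h, 144 h and follow-up. Participants stayed in-house to 144 h, with follow-up on Days 8–10 and 12.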
# [2] = single oral 45 mg dose of [14C] radiolabeled dacomitinib; cited from earlier work
# human plasma proteins = conditions: independent of drug concentrations from 250 to 1000 ng/mL; cited from earlier work
# [3] = cited from earlier work
# [4] = cited from earlier work; remark: listed apart in the source
# [5] = mild hepatic impairment, single oral dacomitinib 30 mg
# [6] = Study 2, severe hepatic impairment
# [7] = severe hepatic impairment, single oral dacomitinib 30 mg
# [8] = Study 1 and Study 2, single oral dose of 30 mg
smiles,measurement,setting,value
COc1cc2ncnc(Nc3ccc(F)c(Cl)c3)c2cc1NC(=O)/C=C/CN1CCCCC1 [Dacomitinib],"adjusted GMR for Cmax,u (90% CI)","Study 1; Study 1, mild hepatic impairment vs normal hepatic function, printed as ratio",1.00 (90% CI 0.69–1.44)
same,AUCinf and Cmax compared with normal hepatic function,"Study 1; Study 1, mild hepatic impairment, single oral dacomitinib 30 mg",unchanged; also recorded: similar
same,AUCinf decrease compared with normal hepatic function,Study 1; [5],6%
same,Cmax increase compared with normal hepatic function,Study 1; [5],3%
same,Cmax decrease compared with normal hepatic function,"Study 1; moderate hepatic impairment, single oral dacomitinib 30 mg",20%
same,"AUCinf,u increase compared with normal hepatic function",Study 2; [6],32%
same,"Cmax,u increase compared with normal hepatic function",Study 2; [6],approximately 69%
same,"adjusted GMR for Cmax,u (90% CI)","Study 2; Study 2, severe hepatic impairment vs normal hepatic function, printed as ratio",1.69 [90% CI 1.08–2.63]
same,AUCinf increase compared with normal hepatic function,Study 2; [7],4% and 4.4%
same,AEs reported,"[1]; Study 1, normal hepatic function or mild hepatic impairment groups",no AEs were reported
same,"serious AEs, discontinuations, treatment-related deaths",[1]; [8],"no serious AEs, discontinuations due to study treatment, or treatment-related deaths"
same,"vital signs, laboratory values, ECG measurements",[1]; [8],No clinically significant changes
same,AEs reported,"[1]; Study 2, normal hepatic function or severe hepatic impairment groups",no AEs were reported
same,tolerability,"[1]; single oral dose of 30 mg, healthy participants and participants with mild, moderate, or severe hepatic impairment",well tolerated
same,radioactivity recovered in feces,[2],79%
same,radioactivity recovered in feces as dacomitinib,[2],20%
same,radioactivity recovered in urine,[2],3%
same,radioactivity recovered in urine as dacomitinib,[2],< 1%
same,in vitro binding to human plasma proteins,human plasma proteins,approximately 98%
same,correlation of concentrations with changes in corrected QT interval,[3],not found to correlate
"O=C(/C=C/CN1CCCCC1)Nc1cc2c(Nc3ccc(F)c(Cl)c3)ncnc2cc1O [PF-05199265, O-desmethyl dacomitinib]",AUCinf decrease compared with normal liver function,Study 2; [7],19%
same,Cmax decrease compared with normal liver function,Study 2; [7],66%
C=CC(=O)Nc1cc(Nc2nccc(-c3cn(C)c4ccccc34)n2)c(OC)cc1N(C)CCN(C)C [osimertinib],decrease in AUC versus normal hepatic function,[4]; cancer patients with mild hepatic impairment (n = 7),63%
same,decrease in AUC versus normal hepatic function,[4]; cancer patients with moderate hepatic impairment (n = 5),68%
